Tests used:
[1] = target: T1, Adrenergic receptor alpha-1 (Rattus norvegicus, UniProt P15823+P23944+P43140); experiment: Binding affinity towards alpha-1 adrenergic receptor in rat cortical membranes; type: cell membranes
T1 sequence (P15823 whole entry): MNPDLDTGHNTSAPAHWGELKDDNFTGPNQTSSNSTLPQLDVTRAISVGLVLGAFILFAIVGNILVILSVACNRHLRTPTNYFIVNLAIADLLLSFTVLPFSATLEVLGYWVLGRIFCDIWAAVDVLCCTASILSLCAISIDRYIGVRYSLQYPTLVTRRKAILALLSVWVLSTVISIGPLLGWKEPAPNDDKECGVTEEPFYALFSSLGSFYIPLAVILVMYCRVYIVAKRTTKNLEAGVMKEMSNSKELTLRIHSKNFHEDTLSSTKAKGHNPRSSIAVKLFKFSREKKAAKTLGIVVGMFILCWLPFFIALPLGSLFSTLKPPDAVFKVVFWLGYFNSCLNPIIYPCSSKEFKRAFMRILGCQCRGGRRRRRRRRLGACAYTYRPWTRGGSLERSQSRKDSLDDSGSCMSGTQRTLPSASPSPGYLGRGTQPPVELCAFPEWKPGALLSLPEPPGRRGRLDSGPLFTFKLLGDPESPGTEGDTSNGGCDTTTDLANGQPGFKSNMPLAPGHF
T1 sequence (P23944 whole entry): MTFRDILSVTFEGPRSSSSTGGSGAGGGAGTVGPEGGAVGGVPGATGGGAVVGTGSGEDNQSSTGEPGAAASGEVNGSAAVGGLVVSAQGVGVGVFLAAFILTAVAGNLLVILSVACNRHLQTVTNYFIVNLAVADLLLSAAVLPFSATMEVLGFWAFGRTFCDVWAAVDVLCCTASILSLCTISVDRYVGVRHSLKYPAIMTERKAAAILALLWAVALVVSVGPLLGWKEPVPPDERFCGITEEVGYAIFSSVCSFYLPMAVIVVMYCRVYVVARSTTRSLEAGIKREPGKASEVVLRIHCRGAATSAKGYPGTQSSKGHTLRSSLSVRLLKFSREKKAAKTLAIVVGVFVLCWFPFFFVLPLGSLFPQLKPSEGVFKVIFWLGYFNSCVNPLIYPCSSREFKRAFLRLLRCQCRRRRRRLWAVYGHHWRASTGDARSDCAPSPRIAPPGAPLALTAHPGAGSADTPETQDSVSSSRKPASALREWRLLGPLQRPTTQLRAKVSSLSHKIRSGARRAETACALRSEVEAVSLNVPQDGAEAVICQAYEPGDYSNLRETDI
T1 sequence (P43140 whole entry): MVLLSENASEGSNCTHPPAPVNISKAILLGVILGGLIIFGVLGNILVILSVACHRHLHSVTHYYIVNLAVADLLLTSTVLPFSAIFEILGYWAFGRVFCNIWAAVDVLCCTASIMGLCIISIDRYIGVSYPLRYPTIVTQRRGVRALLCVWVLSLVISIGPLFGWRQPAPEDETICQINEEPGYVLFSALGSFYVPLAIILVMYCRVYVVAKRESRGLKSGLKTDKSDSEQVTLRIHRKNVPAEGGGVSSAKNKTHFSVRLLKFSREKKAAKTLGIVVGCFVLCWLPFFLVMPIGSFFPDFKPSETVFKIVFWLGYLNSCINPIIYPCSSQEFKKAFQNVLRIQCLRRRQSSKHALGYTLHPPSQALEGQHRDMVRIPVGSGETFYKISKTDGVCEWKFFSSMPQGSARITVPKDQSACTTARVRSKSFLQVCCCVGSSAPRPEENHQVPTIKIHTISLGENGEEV

D(2) dopamine receptor = D(2) dopamine receptor (Rattus norvegicus, UniProt P61169); experiment: Binding affinity towards dopamine receptor D2 in rat striatal membranes; type: cell membranes, Striatum, Membrane
[2] = target: T2, 5-hydroxytryptamine receptor 1A (Rattus norvegicus, UniProt P19327); experiment: Binding was determined on 5-hydroxytryptamine 1A receptor in rat hippocampal membranes; type: cell membranes, Hippocampus
T2 sequence (P19327 whole entry): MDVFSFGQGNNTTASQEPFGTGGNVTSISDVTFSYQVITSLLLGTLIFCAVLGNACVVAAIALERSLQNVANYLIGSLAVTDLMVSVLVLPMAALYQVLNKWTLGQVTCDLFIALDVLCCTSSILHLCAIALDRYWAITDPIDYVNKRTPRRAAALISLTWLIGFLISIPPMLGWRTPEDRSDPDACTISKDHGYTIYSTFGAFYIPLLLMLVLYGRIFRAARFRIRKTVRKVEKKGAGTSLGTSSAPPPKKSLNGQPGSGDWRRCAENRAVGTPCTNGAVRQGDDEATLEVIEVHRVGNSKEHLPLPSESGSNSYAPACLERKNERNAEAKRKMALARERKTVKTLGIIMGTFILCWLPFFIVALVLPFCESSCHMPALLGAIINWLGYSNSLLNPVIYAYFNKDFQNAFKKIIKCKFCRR
Summary of the method: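 Hippocampus from male Wistar Hannover rats, homogenized in 50 mM Tris pH 7.6, washed, and preincubated 10 min at 37 °C. Ki given as mean ± SEM.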

[3] = Selectivity expressed as a ratio of affinity against Alpha 1b-Adrenoceptor to that of 5-HT1A receptor
[4] = target: T3, 5-hydroxytryptamine receptor 1A (Homo sapiens) (UniProt P08908); experiment: Maximal stimulation was expressed as percentage of the maximal 5-HT response in the [35S]GTP-gamma-S, binding assay on 5-hydroxytryptamine 1A receptor; type: functional
T3 sequence (whole entry): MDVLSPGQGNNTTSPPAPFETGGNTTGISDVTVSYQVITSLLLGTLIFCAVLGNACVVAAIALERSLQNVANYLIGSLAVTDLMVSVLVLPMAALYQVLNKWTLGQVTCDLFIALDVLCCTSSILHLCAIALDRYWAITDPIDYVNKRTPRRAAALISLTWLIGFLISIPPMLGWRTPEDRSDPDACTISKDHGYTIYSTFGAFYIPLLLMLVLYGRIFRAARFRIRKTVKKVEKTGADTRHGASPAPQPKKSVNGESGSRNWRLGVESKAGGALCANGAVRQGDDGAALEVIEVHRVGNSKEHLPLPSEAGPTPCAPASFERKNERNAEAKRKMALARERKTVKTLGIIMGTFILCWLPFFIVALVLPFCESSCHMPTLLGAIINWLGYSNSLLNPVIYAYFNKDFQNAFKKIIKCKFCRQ
Summary of the method: (§1)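 Membranes of HeLa cells expressing human 5-HT1A, in 20 mM HEPES, 3 mM MgCl2, 120 mM NaCl pH 7.4. Preincubated 20 min at 30 °C with 30 µM GDP and drug (0.1 nM–100 µM) or 5-HT as reference curve. [35S]GTPγS (200–250 pM) then added for 30 min at 30 °C. Nonspecific binding with 10 µM GTPγS. Curves fitted by ALLFIT to give Emax and pD2 (−log EC50).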

[5] = target: T3, 5-hydroxytryptamine receptor 1A (Homo sapiens); experiment: Potency (pD2) for the stimulation of [35S]GTP-gamma-S, binding on 5-hydroxytryptamine 1A receptor; type: functional; summary of the method: as §1
[6] = Selectivity expressed as a ratio of affinity against Alpha 1A-Adrenoceptor to that of 5-HT1A receptor
[7] = Selectivity expressed as a ratio of affinity against Alpha 1d-Adrenoceptor to that of 5-HT1A receptor
[8] = target: T4, 5-hydroxytryptamine receptor 1A (Rattus norvegicus) (UniProt P19327); experiment: Agonistic activity (induction of forepaw treading in rats)on postsynaptic 5-hydroxytryptamine 1A receptor while iv administration; type: functional, organism-based
T4 sequence (whole entry): T2 sequence (P19327 whole entry)
Summary of the method: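 Male Sprague Dawley rats (175–200 g), iv injection; vehicle DMF 20% v/v plus Tween 80 10% v/v in water, or water for the reference agonist. Rats placed singly 10–15 min beforehand, 4–8 per dose. A blind observer scored fore-paw treading in 30 s sessions every 3 min from 3 to 15 min.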

Chain of D(2) dopamine receptor (P61169 whole entry): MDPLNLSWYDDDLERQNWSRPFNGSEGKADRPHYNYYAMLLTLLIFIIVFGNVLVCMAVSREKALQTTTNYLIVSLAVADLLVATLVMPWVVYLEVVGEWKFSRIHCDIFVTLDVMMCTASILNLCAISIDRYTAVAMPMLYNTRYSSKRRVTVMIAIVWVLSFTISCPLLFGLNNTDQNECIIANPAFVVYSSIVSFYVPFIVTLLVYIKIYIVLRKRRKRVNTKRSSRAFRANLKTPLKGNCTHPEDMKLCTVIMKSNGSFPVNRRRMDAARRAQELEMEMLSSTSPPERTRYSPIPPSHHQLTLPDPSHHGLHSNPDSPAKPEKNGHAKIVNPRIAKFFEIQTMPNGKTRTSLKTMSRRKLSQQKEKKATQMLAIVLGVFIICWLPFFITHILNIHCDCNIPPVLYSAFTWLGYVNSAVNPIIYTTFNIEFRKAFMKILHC

| Structure (SMILES) | Ki [1] | Ki (D(2) dopamine receptor) | Ki [2] | further results |
| --- | --- | --- | --- | --- |
| COc1ccc2c(c1)CC(CCN1CCN(c3ccccn3)CC1)CC2 (stereo unspecified) | 117 nM | 1730 nM | 0.16 nM |  |
| COc1cccc2c1CCC/C2=C\CCNCCOc1ccccn1 | > 850 nM | > 850 nM | 0.71 nM |  |
| COc1cccc(C2CCC(N3CCN(c4ccccc4)CC3)CC2)c1 (stereo in doubt; cis) | 2250 nM | 2380 nM | 183 nM |  |
| COc1ccc2c(c1)CCC(CNCCOc1ccccn1)C2 (stereo unspecified) | > 850 nM | > 850 nM | 59 nM |  |
| COc1cccc(C2=CCC(N3CCN(c4cccc5ccccc45)CC3)CC2)c1 (stereo unspecified) | 986 nM | 327 nM | 15 nM |  |
| COc1cccc(CCCCN2CCN(c3ccccn3)CC2)c1 | 467 nM | 750 nM | 23 nM |  |
| COc1cccc(C2CCC(N3CCN(c4ccccc4OC)CC3)CC2)c1 (stereo in doubt; cis) | 1050 nM | 668 nM | 79.6 nM |  |
| COc1cccc(CCCCNCCOc2ccccn2)c1 | 733 nM | > 850 nM | 39 nM |  |
| COc1cccc(C2=CCC(N3CCN(c4ccccn4)CC3)CC2)c1 (stereo unspecified) | 512 nM | 1220 nM | 536 nM |  |
| COc1cccc(C2CCC(NCCOc3ccccn3)CC2)c1 (cis isomer) |  | 783 nM | 373 nM |  |
| COc1ccc(C2CCC(N3CCN(c4ccccn4)CC3)CC2)cc1 (trans isomer) | 847 nM | 792 nM | 0.046 nM |  |
| COc1cccc(C2CCC(N3CCN(c4ccccn4)CC3)CC2)c1 (cis isomer) | 783 nM | > 850 nM | 815 nM |  |
| COc1cccc(C2CCC(N3CCN(c4ccccc4)CC3)CC2)c1 (stereo in doubt; trans) | 730 nM | 910 nM | 0.026 nM |  |
| COc1cccc(C2CCC(NCCOc3ccccn3)CC2)c1 (stereo in doubt) |  |  |  | Selectivity [3]: 88; Emax [4]: 82%; pD2 [5]: 7.46; Selectivity [6]: 53; Selectivity [7]: 37 |
| CCCN(CCC)C1CCc2cccc(O)c2C1 (stereo unspecified) |  |  |  | Emax [4]: 100% |
| COc1cccc(C2CCC(N3CCN(c4ccccc4OC)CC3)CC2)c1 (stereo in doubt; trans) |  |  |  | Selectivity [3]: 206; Emax [4]: 26.5%; pD2 [5]: 9.91; Selectivity [6]: 24; Selectivity [7]: 21 |
| COc1ccc2c(c1)CCC(CN1CCN(c3ccccn3)CC1)C2 (stereo unspecified) | 585 nM | > 850 nM | 676 nM |  |
| COc1cccc2c1CCC/C2=C\CCN1CCN(c2ccccn2)CC1 | 60 nM | 125 nM | 0.31 nM |  |
| COc1cccc(C2CCC(N3CCN(c4cccc5ccccc45)CC3)CC2)c1 (trans isomer) | 470 nM | 70 nM | 0.22 nM |  |
| COc1ccc(C2CCC(N3CCN(c4ccccn4)CC3)CC2)cc1 (stereo in doubt) | 786 nM | 787 nM | 94 nM |  |
| COc1cccc(C2=CCC(N3CCN(c4ccccc4OC)CC3)CC2)c1 (stereo unspecified) | 408 nM | 2930 nM | 7.1 nM |  |
| COc1cccc(C2=CCC(N3CCN(c4ccccc4)CC3)CC2)c1 (stereo unspecified) | 5160 nM | 2190 nM |  |  |
| COc1cccc(C2CCC(N3CCN(c4ccccn4)CC3)CC2)c1 (trans isomer) |  |  |  | ED50 [8]: 0.721 µg/kg; Selectivity [3]: 265; Emax [4]: 95.9%; pD2 [5]: 9.28; Selectivity [6]: 165; Selectivity [7]: 590 |
| COc1cccc(C2CCC(N3CCN(c4cccc5ccccc45)CC3)CC2)c1 (stereo in doubt) | 5540 nM | 1310 nM | 74 nM |  |
| COc1ccccc1C1CCC(N2CCN(c3ccccn3)CC2)CC1 (stereo in doubt; trans) | 303 nM | 243 nM | 0.2 nM |  |
| COc1ccccc1C1CCC(N2CCN(c3ccccn3)CC2)CC1 (stereo in doubt; cis) | 712 nM | 2120 nM | 480 nM |  |
